# Experimental data taken from ChEMBL document CHEMBL4364260, “Discovery of Ziresovir as a Potent, Selective, and Orally Bioavailable Respiratory Syncytial Virus Fusion Protein Inhibitor” (J Med Chem, 2019).
# Activity calls are given as the source filed them. The rule behind the calls is not given here.
# Tests used:
# [1] = Half-life in CD-1 mouse plasma at 10 mg/kg/day, po administered via gavage and measured up to 24 hrs by LC/MS/MS analysis; assay type: ADME, organism-based
# [2] = Volume of distribution at steady state in CD-1 mouse at 5 mg/kg, iv or 50 mg/kg, po; assay type: ADME, organism-based; conditions: in vivo, read-out: Vdss
# Summary of the method: (§1)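 Single-dose PK in CD-1 mice: 5 mg/kg iv, 50 mg/kg po. Dosed as a solution in 5% DMSO, 40% PEG400, 55% of 0.9% NaCl. Plasma CL, Vss, iv T1/2, AUC and F were derived.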
# [3] = AUC (0 to 24 hrs) in Sprague-Dawley rat at 10 mg/kg, po; assay type: ADME, organism-based; set-up: dose 10 mg/kg, time < 24 hr, route oral; conditions: in vivo
# [4] = Half-life in Wistar-Han rat at 2 mg/kg, iv administered as single dose and measured up to 24 hrs by LC/MS/MS analysis; assay type: ADME, organism-based; conditions: in vivo
# Summary of the method: (§2)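 Male Wistar-Han rats, single dose, 2 mg/kg iv and 10 mg/kg po, run by standard procedures.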
# [5] = Half-life in CD-1 mouse at 5 mg/kg, iv; assay type: ADME, organism-based; conditions: in vivo; summary of the method: as §1
# [6] = tested on: Influenza A virus; assay: Antiviral activity against Influenza A virus H1N1 infected in human Hep2 cells assessed as reduction in virus induced cytopathic effect after 5 days by CCK-8 assay; assay type: functional; conditions: H1N1, HEp-2, 120 h
# [7] = tested on: Fusion glycoprotein F0 (Human respiratory syncytial virus A (strain A2)), P03420 [D489A]; assay: Inhibition of Human respiratory syncytial virus Fusion protein D489A mutant expressed in Hep2 cells as reduction in virus induced cytopathic effect by CCK-8 assay; assay type: cell-based
# Summary of the method: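 HEp-2 cells were seeded at 6000/well and infected with plaque-purified RSV carrying the F-protein mutation (D486N or D489A) at MOI 0.04, with serially diluted compound. Viability was read by CCK-8 absorbance at 450 nm/650 nm, and EC50/EC90 were derived from protection against virus-induced cytopathic effect.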
# [8] = Antiviral activity against Human respiratory syncytial virus A strain Long infected in BALB/c mouse assessed as log reduction in virus titer in lung at 50 mg/kg, po BID administered up to 8 hrs for 4 days relative to control; assay type: functional
# Summary of the method: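 Six-week-old female BALB/c mice, housed specific-pathogen-free, were anesthetized intraperitoneally with ketamine/xylazine and given RSV Long strain intranasally (5×10^5 PFU in 100 µL). Oral dosing was twice daily (0 h and 8 h) for 4 days, 12 mice per group. Mice were then euthanized with CO₂ and lungs harvested for viral titer, compared with vehicle.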
# [9] = Volume of distribution at steady state in Wistar-Han rat at 2 mg/kg, iv or 10 mg/kg, po administered as single dose via gavage and measured up to 24 hrs by LC/MS/MS analysis; assay type: ADME, organism-based; conditions: in vivo, read-out: Vdss; summary of the method: as §2
# [10] = Plasma clearance in Wistar-Han rat at 2 mg/kg, iv or 10 mg/kg, po administered as single dose via gavage and measured up to 24 hrs by LC/MS/MS analysis; assay type: ADME, organism-based; summary of the method: as §2
# [11] = molecular target: Fusion glycoprotein F0 (human respiratory syncytial virus) (UniProt Q89535); assay: Inhibition of Human respiratory syncytial virus Fusion protein assessed as reduction in protein-induced syncytia formation at 0.1 uM after 3 days by microscopic method relative to control
# Summary of the method: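 Serially diluted compound was added to cells expressing RSV-F. Cell-cell fusion (syncytia) was scored by microscopy three days after compound addition.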
# [12] = Volume of distribution at steady state in Beagle dog at 1 mg/kg, iv or 10 mg/kg, po; assay type: ADME, organism-based, Canis lupus familiaris; conditions: in vivo, read-out: Vdss
# Summary of the method: (§3)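 Beagle dog single-dose PK at 1 mg/kg iv and 10 mg/kg po, dosed as a solution in 12.5% captisol in water. Plasma clearance, Vss, iv T1/2, AUC and F were reported.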
# [13] = Antiviral activity against Human respiratory syncytial virus A strain Long infected in human Hep2 cells assessed as reduction in virus induced cytopathic effect in presence of 10% FBS after 5 days by CCK-8 assay; assay type: functional, cell-based; conditions: HEp-2, 120 h
# Summary of the method: (§4)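 HEp-2 cells seeded at 6000/well and infected the next day at MOI 0.02, a dose that gives about 90% CPE by day 5. Serial compound dilutions were present throughout, in standard medium with 10% FBS. Viability was read by CCK-8 at day 5, and EC50 is the concentration that cuts CPE by 50%.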
# [14] = Oral bioavailability in cynomolgus monkey at 10 mg/kg; assay type: ADME, organism-based, Macaca fascicularis; conditions: in vivo
# Summary of the method: (§5)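 Cynomolgus monkeys got single doses of 2 mg/kg iv and 10 mg/kg po as a solution in 12.5% captisol in water. Plasma CL, Vss, iv T1/2, AUC and oral F were derived.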
# [15] = Clearance in Beagle dog at 1 mg/kg, iv or 10 mg/kg, po; assay type: ADME, organism-based, Canis lupus familiaris; conditions: in vivo; summary of the method: as §3
# [16] = Clearance in CD-1 mouse at 5 mg/kg, iv or 50 mg/kg, po; assay type: ADME, organism-based; conditions: in vivo; summary of the method: as §1
# [17] = Ratio of AUC (0 to 24 hrs) in lung to plasma of CD-1 mouse at 10 mg/kg, po administered via gavage by LC-MS/MS analysis; assay type: ADME, organism-based; conditions: read-out: Ratio AUC
# [18] = tested on: Human respirovirus 3; assay: Antiviral activity against Human parainfluenza virus 3 infected in human Hep2 cells assessed as reduction in virus induced cytopathic effect after 5 days by CCK-8 assay; assay type: functional, organism-based
# [19] = AUC (0 to 24 hrs) in Wistar-Han rat at 10 mg/kg, po administered as single dose via gavage and measured up to 24 hrs by LC/MS/MS analysis; assay type: ADME, organism-based; set-up: dose 10 mg/kg, time < 24 hr, route oral; conditions: in vivo
# Summary of the method: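 Single-dose PK in male Wistar-Han rats at 2 mg/kg iv or 10 mg/kg po, as a solution in 5% DMSO, 40% PEG400 and 55% 0.9% sodium chloride.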
# [20] = AUC (0 to 24 hrs) in cynomolgus monkey at 10 mg/kg, po; assay type: ADME, organism-based, Macaca fascicularis; set-up: dose 10 mg/kg, time < 24 hr, route oral; conditions: in vivo
# Summary of the method: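 Single-dose PK. Dog received 1 mg/kg iv or 10 mg/kg po, and cynomolgus monkey received 2 mg/kg iv or 10 mg/kg po. Both were given as a solution in 12.5% captisol in water. Plasma AUC was taken from the oral arm, with CL, Vss, iv T1/2 and F also derived.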
# [21] = Oral bioavailability in Sprague-Dawley rat at 10 mg/kg; assay type: ADME, organism-based; conditions: in vivo
# Summary of the method: (§6)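 Rat single-dose PK: 2 mg/kg iv and 10 mg/kg po. Compound was given as a solution in 5% DMSO/40% PEG400/55% of 0.9% saline. Plasma CL, Vss, iv half-life, AUC and oral bioavailability were reported.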
# [22] = tested on: Human orthopneumovirus; assay: Antiviral activity against Human respiratory syncytial virus B18537 infected in human Hep2 cells assessed as reduction in virus induced cytopathic effect in presence of 10% FBS after 5 days by CCK-8 assay; assay type: functional, organism-based; conditions: subgroup B / strain 18537, HEp-2, 120 h; summary of the method: as §4
# [23] = Volume of distribution at steady state in cynomolgus monkey at 2 mg/kg, iv or 10 mg/kg, po; assay type: ADME, organism-based, Macaca fascicularis; conditions: in vivo, read-out: Vdss; summary of the method: as §5
# [24] = Volume of distribution at steady state in Sprague-Dawley rat at 2 mg/kg, iv or 10 mg/kg, po; assay type: ADME, organism-based; conditions: in vivo, read-out: Vdss; summary of the method: as §6
# [25] = Clearance in cynomolgus monkey at 2 mg/kg, iv or 10 mg/kg, po; assay type: ADME, organism-based, Macaca fascicularis; conditions: in vivo; summary of the method: as §5
structure (smiles),measurement,setting,value
Cc1ccc2nc(N3CCS(=O)(=O)c4ccccc4C3)nc(NCC3(N)COC3)c2c1 [ZIRESOVIR],half-life,[1],1.02 h
same,Vd,[2],6.3 L/kg
same,AUC(0-t) at 24 h,[3],906 ng·h/mL
same,half-life,[4],1.2 h
same,half-life,[5],0.4 h
same,EC90,[6],> 100000 nM
same,EC90,[7],10000 nM
same,FC,[8],1.9
same,Vd,[9],3.9 L/kg
same,clearance,[10],58 mL/min/kg
same,inhibition,[11],100%
same,Vd,[12],6.7 L/kg
same,EC50,[13],3 nM
same,EC90,[13],5 nM
same,bioavailability,[14],22%
same,clearance,[15],36 mL/min/kg
same,clearance,[16],277 mL/min/kg
same,Kp,[17],8.6
same,Activity,[18],inactive
same,AUC(0-t) at 24 h,[19],906 ng·h/mL
same,AUC(0-t) at 24 h,[20],1440 ng·h/mL
same,bioavailability,[21],32%
same,EC50,[22],2 nM
same,EC90,[22],3 nM
same,Vd,[23],1.9 L/kg
same,Vd,[24],3.9 L/kg
same,clearance,[25],26 mL/min/kg
